Laboratory results published in ChEMBL document CHEMBL1146313, “Design and synthesis of piperidine farnesyltransferase inhibitors with reduced glucuronidation potential” (Bioorg Med Chem, 2007).

Assay: Inhibition of human FTase
Method in brief: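 Human FTase (50 ng purified enzyme) with His6-K-Ras4B (1 µM) and [3H]farnesyl diphosphate (500 nM) in 50 mM Tris-HCl pH 7.7, 5 mM MgCl2, 5 µM ZnCl2, 2 mM DTT, 0.2% octyl-glucoside. Incubated 30 min at room temperature, stopped with SDS. Protein precipitated with cold trichloroacetic acid and filter-collected, then 3H counted. Percent inhibition calculated against DMSO vehicle control.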

Compound | IC50 [µM]
Cn1cnc(CN2CC[C@@H](c3ccccc3Br)[C@H]([N+](=O)[O-])[C@H]2c2ccccc2)c1 (racemic) | > 0.5
CCc1ccccc1[C@@H]1CCN(Cc2cccnc2)[C@@H](c2ccccc2)[C@H]1C(=O)O (racemic) | > 0.5
CCc1ccccc1[C@@H]1CCN(Cc2cccnc2)[C@@H](c2ccccc2)[C@H]1C(=O)OC (racemic) | 0.095
O=[N+]([O-])[C@@H]1[C@@H](c2ccc(O)c(I)c2)N(Cc2cccnc2)CC[C@H]1c1ccccc1Br (racemic) | > 0.5
COc1cc([C@@H]2[C@@H]([N+](=O)[O-])[C@H](c3ccccc3Br)CCN2Cc2cccnc2)ccc1O (racemic) | 0.18
CCNc1cc([C@@H]2[C@@H]([N+](=O)[O-])[C@H](c3ccccc3Br)CCN2Cc2cccnc2)ccc1O (racemic) | 0.05
Cc1ccc(S(=O)(=O)Nc2cc([C@H]3[C@H]([N+](=O)[O-])[C@@H](c4ccccc4Br)CCN3Cc3cccnc3)ccc2O)cc1 (racemic) | 0.27
COc1ccc([C@@H]2[C@@H]([N+](=O)[O-])[C@H](c3ccccc3Br)CCN2Cc2cccnc2)cc1 (racemic) | > 0.5
O=[N+]([O-])[C@@H]1[C@@H](c2cccnc2)N(Cc2cccnc2)CC[C@H]1c1ccccc1Br (racemic) | > 0.5
CC(C)Nc1cc([C@@H]2[C@@H]([N+](=O)[O-])[C@H](c3ccccc3Br)CCN2Cc2cccnc2)ccc1O (racemic) | 0.098
CCc1ccccc1[C@@H]1CCN(Cc2cccnc2)[C@H](c2ccc(O)c(NCc3ccccc3)c2)[C@H]1[N+](=O)[O-] (racemic) | 0.121
O=[N+]([O-])c1cc([C@@H]2[C@@H]([N+](=O)[O-])[C@H](c3ccccc3Br)CCN2Cc2cccnc2)ccc1O (racemic) | > 0.5
CCc1ccccc1[C@@H]1CCN(Cc2cccnc2)[C@@H](c2ccccc2)[C@H]1C(=O)NC (racemic) | > 0.5
O=[N+]([O-])[C@@H]1[C@@H](c2ccc3[nH]cnc3c2)N(Cc2cccnc2)CC[C@H]1c1ccccc1Br (racemic) | > 0.5
CCc1ccccc1[C@@H]1CCN(Cc2cccnc2)[C@@H](c2ccccc2)[C@H]1CO (racemic) | > 0.5
C=CCOC(=O)[C@H]1[C@H](c2ccccc2CC)CCN(Cc2cccnc2)[C@H]1c1ccccc1 (racemic) | > 0.5
O=[N+]([O-])[C@@H]1[C@@H](c2ccccc2)N(Cc2cnc[nH]2)CC[C@H]1c1ccccc1Br (racemic) | > 0.5

Stronger by IC50, values ahead:

IC50 [µM] | Compound
0.017 | Cn1cncc1CN1CC[C@@H](c2ccccc2Br)[C@H]([N+](=O)[O-])[C@H]1c1ccccc1 (racemic)
0.042 | CCc1ccccc1[C@@H]1CCN(Cc2cccnc2)[C@@H](c2ccccc2)[C@H]1C(C)=O (racemic)
0.0037 | O=[N+]([O-])[C@@H]1[C@@H](c2ccc(O)c(O)c2)N(Cc2cccnc2)CC[C@H]1c1ccccc1Br (racemic)
0.046 | CCc1ccccc1[C@@H]1CCN(Cc2cccnc2)[C@H](c2ccc(O)c(N)c2)[C@H]1[N+](=O)[O-] (racemic)
0.027 | CC(=O)Nc1cc([C@H]2[C@H]([N+](=O)[O-])[C@@H](c3ccccc3Br)CCN2Cc2cccnc2)ccc1O (racemic)
0.014 | COC(=O)Nc1cc([C@H]2[C@H]([N+](=O)[O-])[C@@H](c3ccccc3Br)CCN2Cc2cccnc2)ccc1O (racemic)
0.0046 | CCc1ccccc1[C@H]1CCN(Cc2cccnc2)[C@@H](c2ccc(O)c(NS(C)(=O)=O)c2)[C@@H]1[N+](=O)[O-] (racemic)
0.0059 | CCS(=O)(=O)Nc1cc([C@H]2[C@H]([N+](=O)[O-])[C@@H](c3ccccc3Br)CCN2Cc2cccnc2)ccc1O (racemic)
0.003 | NS(=O)(=O)Nc1cc([C@H]2[C@H]([N+](=O)[O-])[C@@H](c3ccccc3Br)CCN2Cc2cccnc2)ccc1O (racemic)
0.0045 | CCc1ccccc1[C@H]1CCN(Cc2cccnc2)[C@@H](c2ccc(O)c(NS(N)(=O)=O)c2)[C@@H]1[N+](=O)[O-] (racemic)
0.016 | O=[N+]([O-])[C@@H]1[C@@H](c2ccccc2)N(Cc2cccnc2)CC[C@H]1c1ccccc1Br (racemic)
0.036 | O=[N+]([O-])[C@@H]1[C@@H](c2ccsc2)N(Cc2cccnc2)CC[C@H]1c1ccccc1Br (racemic)
0.012 | CCc1ccccc1[C@@H]1CCN(Cc2cccnc2)[C@H](c2ccc(O)c(NCc3ccncc3)c2)[C@H]1[N+](=O)[O-] (racemic)
0.025 | O=[N+]([O-])[C@H]1[C@H](c2ccccc2Br)CCN(Cc2cccnc2)[C@H]1c1ccccn1 (racemic)
0.0043 | CS(=O)(=O)Nc1cc([C@H]2[C@H]([N+](=O)[O-])[C@@H](c3ccccc3Br)CCN2Cc2cccnc2)ccc1O (racemic)
0.015 | NC(=O)Nc1cc([C@H]2[C@H]([N+](=O)[O-])[C@@H](c3ccccc3Br)CCN2Cc2cccnc2)ccc1O (racemic)
0.013 | Nc1cc([C@@H]2[C@@H]([N+](=O)[O-])[C@H](c3ccccc3Br)CCN2Cc2cccnc2)ccc1O (racemic)
0.0062 | CCc1ccccc1[C@H]1CCN(Cc2cccnc2)[C@@H](c2ccc(O)c(NC(N)=O)c2)[C@@H]1[N+](=O)[O-] (racemic)
0.023 | CCc1ccccc1[C@@H]1CCN(Cc2cccnc2)[C@H](c2ccc(O)c(NCc3ccccn3)c2)[C@H]1[N+](=O)[O-] (racemic)
0.024 | CCc1ccccc1[C@@H]1CCN(Cc2cccnc2)[C@H](c2ccc(O)c(NCc3cccnc3)c2)[C@H]1[N+](=O)[O-] (racemic)
0.0054 | O=[N+]([O-])[C@@H]1[C@@H](c2ccc(O)cc2)N(Cc2cccnc2)CC[C@H]1c1ccccc1Br (racemic)
0.044 | N#Cc1ccc(Cn2cncc2CN2CC[C@@H](c3ccccc3Br)[C@H]([N+](=O)[O-])[C@H]2c2ccccc2)cc1 (racemic)

Assay: Metabolic stability in mouse liver microsomes
Type: ADME, Microsome
Method in brief: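 Compound at 0.0010 mg/mL final was preincubated 5.0 min at 37 °C with mouse liver microsomes (1.0 mg/mL final, 100 mmol/L potassium phosphate, pH 7.4). Reaction was started with NADPH-generating system, NADPH system plus UDPGA (100 mmol/L), or UDPGA alone, then run 30 min at 37 °C. Quenched with acetonitrile internal standard and read by HPLC. Residual ratio is the 30-min concentration divided by the initial concentration.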

Compound | Stability
CCc1ccccc1[C@H]1CCN(Cc2cccnc2)[C@@H](c2ccc(O)c(NS(N)(=O)=O)c2)[C@@H]1[N+](=O)[O-] (racemic) | Stable
